Measured values published in ChEMBL document CHEMBL4480426, “Novel multi-target directed ligands based on annelated xanthine scaffold with aromatic substituents acting on adenosine receptor and monoamine oxidase B. Synthesis, in vitro and in silico studies” (Bioorg Med Chem, 2019).
pKi: −log10 of the molar value.

Key:
[1] = system: HepG2; assay: Hepatotoxicity against human HepG2 cells assessed as reduction in cell viability at 0.5 to 1 uM measured after 72 hrs by CellTiter96 Aqueous non-radioactive cell proliferation assay; format: toxicity, cell-based; conditions: hepg2, 72 h
Procedure, shortened: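 HepG2 cells seeded at 1.5×10^4 cells/well in MEM with 4.5 g/L glucose and 10% FBS, grown 24 h at 37 °C, 5% CO2. Compounds diluted in the same medium and applied for 72 h. CellTiter 96 AQueous reagent then added for 2 h, absorbance read at 490 nm. One-way ANOVA with Bonferroni post test.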

[2] = biological target: T1, Adenosine receptor A1 (Homo sapiens, UniProt P30542); assay: Displacement of [3H]CCPA from recombinant human adenosine A1 receptor expressed in CHO cells; format: cell-based
T1 sequence (P30542 whole entry): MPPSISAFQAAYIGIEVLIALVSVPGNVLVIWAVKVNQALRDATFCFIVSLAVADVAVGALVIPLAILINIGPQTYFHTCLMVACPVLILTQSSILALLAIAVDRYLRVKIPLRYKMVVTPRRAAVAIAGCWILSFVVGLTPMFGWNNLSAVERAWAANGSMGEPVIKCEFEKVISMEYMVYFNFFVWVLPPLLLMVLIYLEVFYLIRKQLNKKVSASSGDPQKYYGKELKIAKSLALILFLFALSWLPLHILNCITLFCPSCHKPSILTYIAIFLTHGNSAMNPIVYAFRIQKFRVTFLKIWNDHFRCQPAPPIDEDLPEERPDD

[3] = biological target: T2, Amine oxidase [flavin-containing] A (Homo sapiens, UniProt P21397); assay: Inhibition of recombinant human MAOA expressed in baculovirus infected BTI insect cells at 1 to 100 uM using p-tyramine as substrate preincubated for 30 mins followed by substrate addition and measured over 45 mins by horseradish peroxidase-Amplex Red-coupled fluorometric assay relative to control; conditions: 0.75 h
T2 sequence (P21397 whole entry): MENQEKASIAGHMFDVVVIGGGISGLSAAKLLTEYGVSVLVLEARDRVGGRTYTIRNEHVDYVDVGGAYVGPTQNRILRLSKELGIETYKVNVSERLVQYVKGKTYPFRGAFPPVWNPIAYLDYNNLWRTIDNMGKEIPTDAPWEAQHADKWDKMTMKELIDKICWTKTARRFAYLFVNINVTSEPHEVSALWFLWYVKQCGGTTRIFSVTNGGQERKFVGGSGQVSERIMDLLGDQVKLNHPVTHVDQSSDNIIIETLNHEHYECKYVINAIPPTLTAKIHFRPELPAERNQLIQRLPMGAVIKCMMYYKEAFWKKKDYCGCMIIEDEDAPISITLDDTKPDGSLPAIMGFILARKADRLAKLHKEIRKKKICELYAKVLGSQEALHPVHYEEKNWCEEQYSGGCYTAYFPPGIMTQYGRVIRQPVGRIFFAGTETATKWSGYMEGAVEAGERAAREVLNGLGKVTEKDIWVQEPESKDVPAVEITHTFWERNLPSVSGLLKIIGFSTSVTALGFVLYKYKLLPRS
Procedure, shortened: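 Human recombinant MAO-A or MAO-B enzyme. Activity detected fluorometrically with the Amplex Red monoamine oxidase assay.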

[4] = system: Brain; assay: Antioxidant activity in rat brain homogenate assessed as inhibition of FeCl2/ascorbic acid-induced lipid peroxidation by measuring reduction in TBARS level at 1000 uM preincubated for 5 mins followed by FeCl2/ascorbic acid addition and measured after 30 mins relative to control; format: functional, tissue-based; parameters: scale not given: the % may be the effect or the level left
Procedure, shortened: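 Rat brain homogenate in 0.9% saline, 10 mg tissue/ml, preincubated 5 min at 37 °C with compound or vehicle. Peroxidation started with 0.5 mM FeCl2 plus 2 mM ascorbic acid (added-solution concentrations). After 30 min, stopped with 0.2% BHT. Thiobarbituric acid reagent added, heated 15 min in boiling water, TBARS extracted into n-butanol and read at 532 nm. Carvedilol as reference.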

[5] = biological target: T3, Adenosine receptor A2b (Homo sapiens) (UniProt P29275); assay: Displacement of [3H]PSB603 from recombinant human adenosine A2b receptor expressed in HEK293 cells at 1 uM relative to control; format: cell-based
T3 sequence (whole entry): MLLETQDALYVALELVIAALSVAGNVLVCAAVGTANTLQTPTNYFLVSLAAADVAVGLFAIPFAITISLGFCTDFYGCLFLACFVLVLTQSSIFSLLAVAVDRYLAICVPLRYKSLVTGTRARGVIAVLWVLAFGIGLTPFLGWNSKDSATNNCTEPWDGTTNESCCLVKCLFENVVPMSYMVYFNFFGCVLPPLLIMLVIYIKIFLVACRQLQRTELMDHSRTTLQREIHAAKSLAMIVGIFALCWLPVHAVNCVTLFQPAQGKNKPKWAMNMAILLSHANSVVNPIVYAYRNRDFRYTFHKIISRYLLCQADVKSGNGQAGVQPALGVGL
Procedure, shortened: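 Purchased membranes of HEK cells expressing human A2A ([3H]MSX-2) or human A2B ([3H]PSB-603). A single high compound concentration is screened first; for potent compounds, full inhibition curves spanning 3 orders of magnitude. At least three independent experiments.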

pKi [2]: < 6.00
inhibition (INH) [3]: 5%
inhibition [5]: 40%
SMILES: Cn1c(=O)c2c(nc3n2CCCCN3Cc2ccc(Cl)c(Cl)c2)n(C)c1=O
Activity [1]: Toxic
Activity [4]: 16.6%
